# ChEMBL document CHEMBL4828745, “Discovery and Structure-Activity Relationships of Quinazolinone-2-carboxamide Derivatives as Novel Orally Efficacious Antimalarials” (J Med Chem, 2021)
# Legend:
# [1] = Intrinsic clearance in rat liver microsomes at […] by LC-MS/MS analysis; format: ADME, Microsome
# Summary of the method: (§1)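 Liver microsomes (human, mouse or rat) at 0.4 mg/mL protein, 37 °C, with an NADPH-regenerating system. Compound at 0.25 or 0.5 μM. Acetonitrile/diazepam quench, LC-MS quantitation. CLint from the first-order degradation rate constant.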
# Plasmodium falciparum [2] = assay: Antimalarial activity against Plasmodium falciparum 3D70087/N9 infected in humanized NODscidlL2Rgamma null mouse model assessed as reduction in parasitemia at 50 mg/kg, po for 4 consecutive days measured after 7 days of post infection relative to control; format: functional; details: 3D70087/N9, po, 96 h, time 4 day
# Summary of the method: (§2)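 P. falciparum humanized SCID mouse model. Monosodium tetrahydrate salt given orally at 50 or 100 mg/kg on 4 consecutive days, n = 2 mice per group. Parasitemia read at day 7 post infection versus untreated controls.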
# [3] = Stability in human plasma assessed as compound remaining at 1000 ng/ml after 2 hrs by LC-MS analysis; format: ADME, cell-free; details: read-out: Stability
# Summary of the method: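 Pooled plasma (human, 3 donors; or male Sprague Dawley rat) spiked to nominal 1000 ng/mL, with at most 0.2% DMSO and 0.4% acetonitrile final. Held at 37 °C with timed aliquots. LC-MS against matrix standards with diazepam internal standard. Percent remaining is relative to the 5 min sample.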
# Plasmodium falciparum [4] = assay: Antimalarial activity against Plasmodium falciparum K1 harbouring Pf-crt, Pf-mdrl,Pf-dhfr, Pf-dhps mutated loci assessed as inhibition of parasite growth incubated for […] by [3H]hypoxanthine incorporation assay based liquid scintillation counting method; format: functional, organism-based
# Summary of the method: (§3)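 Drug-resistant laboratory P. falciparum strains were compared against the sensitive strain NF54. Growth inhibition was read by a modified [3H]hypoxanthine incorporation assay over 72 h. IC50 is the mean of two independent biological replicates. Chloroquine and artesunate served as controls.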
# Plasmodium falciparum [5] = assay: Antimalarial activity against Plasmodium falciparum Dd2 MMV048 mutant harbouring Pf-pi4k assessed as inhibition of parasite growth incubated for […] by [3H]hypoxanthine incorporation assay based liquid scintillation counting method; format: functional, organism-based
# Summary of the method: (§4)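 Genetically engineered P. falciparum lines carried mutations introduced into the Dd2 wild-type strain, which was tested alongside them. Growth inhibition was read by [3H]hypoxanthine incorporation over 72 h. IC50 is the mean of two independent biological replicates. Chloroquine and artesunate served as controls.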
# Plasmodium falciparum [6] = assay: Antimalarial activity against Plasmodium falciparum Cam3.1 harbouring Pf-crt, Pf-mdrl,Pf-dhfr, Pf-dhps, pf-kelch13 mutated loci assessed as inhibition of parasite growth incubated for […] by [3H]hypoxanthine incorporation assay based liquid scintillation counting method; format: functional, organism-based; summary of the method: as §3
# CYP3A4 = CYP3A4 (Homo sapiens, UniProt P08684); assay: Inhibition of CYP3A4 (unknown origin) at 10 uM by UPLC-MS analysis relative to control; format: ADME
# Summary of the method: (§5)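 Human liver microsomes, using a substrate-specific metabolite approach. Test compound at 1 and 10 μM. Reference inhibitors: furafylline (1A2), sulfaphenazole (2C9), quinidine (2D6), ketoconazole (3A4). Specific metabolites quantified by UPLC-MS. Percent inhibition relative to incubation without inhibitor.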
# Plasmodium falciparum [7] = assay: Antimalarial activity against wild type Plasmodium falciparum Dd2 assessed as inhibition of parasite growth incubated for […] by [3H]hypoxanthine incorporation assay based liquid scintillation counting method; format: functional, organism-based; summary of the method: as §4
# Plasmodium falciparum [8] = assay: Antimalarial activity against Plasmodium falciparum 3D70087/N9 infected in humanized NODscidlL2Rgamma null mouse model assessed as reduction in parasitemia at 100 mg/kg, po for 4 consecutive days measured after 7 days of post infection relative to control; format: functional; details: 3D70087/N9, po, 96 h, time 4 day; summary of the method: as §2
# [9] = Ratio of drug level in whole blood to plasma in Sprague-Dawley rat by LC-MS analysis; format: ADME, cell-free; details: whole blood and plasma
# Summary of the method: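 Apparent whole-blood-to-plasma partitioning measured in vitro in rat blood.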
# [10] = Intrinsic clearance in human liver microsomes at […] by LC-MS/MS analysis; format: ADME, Microsome; summary of the method: as §1
# Plasmodium falciparum [11] = assay: Antiplasmodial activity against Plasmodium falciparum 3D7 infected in human erythrocyte assessed as intraerythrocytic growth inhibition incubated for 72 hrs by DAPI-staining based imaging analysis; format: functional, organism-based; details: 3D7, 72 h
# Summary of the method: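 P. falciparum 3D7 cultured in RPMI1640 with hypoxanthine, HEPES, 2.5 mg/mL AlbuMAX II and 5% human serum. Sorbitol-synchronized rings exposed 72 h at 37 °C under 5% CO2/5% O2, then DAPI-stained with saponin/Triton X-100 for 8 h in the dark. High-content imaging with spot detection. Duplicate points. Reference antimalarials run in each assay.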
# [12] = Cytotoxicity against human HEK293 cells assessed as cell viability incubated for 72 hrs by Alamar blue assay; format: cell-based
# Summary of the method: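 HEK293 cells handled with the same incubation, compound addition and timing as the 72 h parasite assay. Alamar Blue, diluted in growth medium, was incubated 4 h at 37 °C/5% CO2, then 20 h at room temperature before plate read.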
# CYP2D6 = CYP2D6 (Homo sapiens, UniProt P10635); assay: Inhibition of CYP2D6 (unknown origin) at 10 uM by UPLC-MS analysis relative to control; format: ADME; summary of the method: as §5
# Plasmodium falciparum [13] = assay: Antiplasmodial activity against liver stage Plasmodium falciparum NF54 sporozoites infected in human hepatocytes assessed as maximal parasite killing measured after 96 hrs by schizont assay relative to control; format: functional
# [14] = Intrinsic clearance in mouse liver microsomes at […] by LC-MS/MS analysis; format: ADME, Microsome; summary of the method: as §1
# Plasmodium falciparum [15] = assay: Antimalarial activity against Plasmodium falciparum 7G8 harbouring Pf-crt, Pf-mdrl,Pf-dhfr, Pf-dhps mutated loci assessed as inhibition of parasite growth incubated for […] by [3H]hypoxanthine incorporation assay based liquid scintillation counting method; format: functional, organism-based; summary of the method: as §3
# Plasmodium falciparum [16] = assay: Antimalarial activity against Plasmodium falciparum Dd2 […] mutant harbouring Pf-car1 assessed as inhibition of parasite growth incubated for […] by [3H]hypoxanthine incorporation assay based liquid scintillation counting method; format: functional, organism-based; summary of the method: as §4
# Plasmodium falciparum [17] = assay: Antimalarial activity against Plasmodium falciparum NF54 assessed as inhibition of parasite growth incubated for 72 hrs by [3H]hypoxanthine incorporation assay based liquid scintillation counting method
# [18] = Intrinsic clearance in rat hepatocytes measured per 10^6 cells at 0.25 uM by LC-MS analysis; format: ADME, cell-based, Hepatocyte; details: read-out: CLH
# Summary of the method: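 Compound at 0.25 μM incubated with cryopreserved human or rat hepatocytes (1×10^6 cells/mL) in Krebs–Henseleit buffer at 37 °C. Quenched with acetonitrile containing diazepam. LC-MS quantitation. CLint from the first-order degradation rate constant.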
# CYP2C9 = CYP2C9 (Homo sapiens, UniProt P11712); assay: Inhibition of CYP2C9 (unknown origin) at 10 uM by UPLC-MS analysis relative to control; format: ADME; summary of the method: as §5
# [19] = Kinetic solubility of the compound in pH 6.5 phosphate buffer by nephelometry; format: physicochemical; details: read-out: Kinetic_solubility
# Summary of the method: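 DMSO stock spiked into pH 6.5 phosphate buffer (1% DMSO final). After 30 min, solubility range estimated by nephelometry.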
# Plasmodium falciparum [20] = assay: Antiplasmodial activity against asexual blood stage Plasmodium falciparum 3D7 (MR4) infected in erythrocytes assessed as parasite reduction ratio at 10 times of IC50 concentration treated up to 120 hrs measured after 21 days of serial dilution; format: functional; details: time hrs <=120
# Summary of the method: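 Samples taken every 24 h and washed free of drug. Viable parasites counted by limiting dilution: 3-fold serial dilutions, four independent series, growth scored at 21 days and confirmed at 28 days.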
# [21] = Fraction unbound in human plasma; format: ADME, cell-free
# Summary of the method: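 Human plasma protein binding measured by rapid equilibrium dialysis.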
# Sequence of CYP3A4 (P08684 whole entry): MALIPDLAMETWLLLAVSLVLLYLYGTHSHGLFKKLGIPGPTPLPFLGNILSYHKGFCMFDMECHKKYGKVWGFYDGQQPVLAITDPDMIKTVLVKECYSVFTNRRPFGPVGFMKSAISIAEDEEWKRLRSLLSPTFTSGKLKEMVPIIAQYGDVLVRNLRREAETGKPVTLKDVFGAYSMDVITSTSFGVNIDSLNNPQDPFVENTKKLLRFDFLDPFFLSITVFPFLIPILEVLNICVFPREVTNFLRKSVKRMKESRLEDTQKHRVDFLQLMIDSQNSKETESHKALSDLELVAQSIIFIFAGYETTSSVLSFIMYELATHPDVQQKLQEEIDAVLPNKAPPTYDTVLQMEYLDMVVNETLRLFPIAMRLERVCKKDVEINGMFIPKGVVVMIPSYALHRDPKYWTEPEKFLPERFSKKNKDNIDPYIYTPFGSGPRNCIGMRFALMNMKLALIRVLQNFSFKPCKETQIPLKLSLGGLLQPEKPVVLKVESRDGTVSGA
# Sequence of CYP2D6 (P10635 whole entry): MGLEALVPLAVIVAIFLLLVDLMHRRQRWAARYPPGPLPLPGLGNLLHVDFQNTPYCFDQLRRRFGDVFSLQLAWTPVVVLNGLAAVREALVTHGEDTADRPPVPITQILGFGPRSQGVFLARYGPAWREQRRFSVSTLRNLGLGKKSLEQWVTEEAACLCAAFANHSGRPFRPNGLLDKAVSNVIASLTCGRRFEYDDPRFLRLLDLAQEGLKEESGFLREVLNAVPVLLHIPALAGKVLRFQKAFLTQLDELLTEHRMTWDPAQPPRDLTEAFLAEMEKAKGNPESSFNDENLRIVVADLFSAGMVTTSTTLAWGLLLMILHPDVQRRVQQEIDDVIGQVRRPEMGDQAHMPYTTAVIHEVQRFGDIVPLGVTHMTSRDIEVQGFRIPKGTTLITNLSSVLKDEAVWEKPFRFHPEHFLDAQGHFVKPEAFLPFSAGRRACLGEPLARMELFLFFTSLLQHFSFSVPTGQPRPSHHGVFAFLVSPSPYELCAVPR
# Sequence of CYP2C9 (P11712 whole entry): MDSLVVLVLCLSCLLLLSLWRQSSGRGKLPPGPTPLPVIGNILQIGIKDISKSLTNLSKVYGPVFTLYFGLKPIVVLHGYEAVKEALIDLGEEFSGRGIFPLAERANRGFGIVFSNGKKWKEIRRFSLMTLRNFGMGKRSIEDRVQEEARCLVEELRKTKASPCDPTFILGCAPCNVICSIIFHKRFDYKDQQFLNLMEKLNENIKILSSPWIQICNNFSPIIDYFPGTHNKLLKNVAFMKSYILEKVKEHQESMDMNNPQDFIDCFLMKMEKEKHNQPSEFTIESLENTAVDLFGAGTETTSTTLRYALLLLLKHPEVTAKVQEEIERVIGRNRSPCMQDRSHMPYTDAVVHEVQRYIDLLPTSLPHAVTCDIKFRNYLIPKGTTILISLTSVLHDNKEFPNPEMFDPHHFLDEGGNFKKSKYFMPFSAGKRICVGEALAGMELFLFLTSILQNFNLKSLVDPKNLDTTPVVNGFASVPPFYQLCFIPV
structure (smiles),measurement,setting,value
CCc1cccc(CNC(=O)c2nc3cccc(COCc4ccc(C(=O)O)cc4)c3c(=O)[nH]2)c1,CLH,[1],36 uL/ml.millig
same,inhibition in vivo at 50 mg/kg,Plasmodium falciparum [2],65%
same,"remaining at 2 h, 1000 ng/ml",[3],100%
same,IC50,Plasmodium falciparum [4],0.031 µM
same,IC50,Plasmodium falciparum [5],0.027 µM
same,IC50,Plasmodium falciparum [6],0.031 µM
same,inhibition at 10 µM,CYP3A4,< 10%
same,IC50,Plasmodium falciparum [7],0.033 µM
same,inhibition in vivo at 100 mg/kg,Plasmodium falciparum [8],89%
same,blood plasma ratio,[9],0.62
same,CLH,[10],35 uL/ml.millig
same,IC50,Plasmodium falciparum [11],0.025 µM
same,CC50 at 72 h,[12],> 40 µM
same,inhibition at 10 µM,CYP2D6,< 10%
same,Emax,Plasmodium falciparum [13],50%
same,CLH,[14],183 uL/ml.millig
same,IC50,Plasmodium falciparum [15],0.016 µM
same,IC50,Plasmodium falciparum [16],0.018 µM
same,IC50,Plasmodium falciparum [17],0.06 µM
same,hepatocyte CLint at 0.25 µM,[18],6 µL/min/1e6 cells
same,inhibition at 10 µM,CYP2C9,55%
same,solubility kinetic,[19],< 1.6 µg/mL
same,Ratio,Plasmodium falciparum [20],4.6
same,Fu,[21],0.2%
